# Results collected from several papers.
# Lines come from different studies, so protocols differ.
# Target: Serine/threonine-protein kinase ULK2 (ULK2, Homo sapiens, UniProt Q8IYT8)
# Sequence (Q8IYT8 1-1036, as in one of the studies): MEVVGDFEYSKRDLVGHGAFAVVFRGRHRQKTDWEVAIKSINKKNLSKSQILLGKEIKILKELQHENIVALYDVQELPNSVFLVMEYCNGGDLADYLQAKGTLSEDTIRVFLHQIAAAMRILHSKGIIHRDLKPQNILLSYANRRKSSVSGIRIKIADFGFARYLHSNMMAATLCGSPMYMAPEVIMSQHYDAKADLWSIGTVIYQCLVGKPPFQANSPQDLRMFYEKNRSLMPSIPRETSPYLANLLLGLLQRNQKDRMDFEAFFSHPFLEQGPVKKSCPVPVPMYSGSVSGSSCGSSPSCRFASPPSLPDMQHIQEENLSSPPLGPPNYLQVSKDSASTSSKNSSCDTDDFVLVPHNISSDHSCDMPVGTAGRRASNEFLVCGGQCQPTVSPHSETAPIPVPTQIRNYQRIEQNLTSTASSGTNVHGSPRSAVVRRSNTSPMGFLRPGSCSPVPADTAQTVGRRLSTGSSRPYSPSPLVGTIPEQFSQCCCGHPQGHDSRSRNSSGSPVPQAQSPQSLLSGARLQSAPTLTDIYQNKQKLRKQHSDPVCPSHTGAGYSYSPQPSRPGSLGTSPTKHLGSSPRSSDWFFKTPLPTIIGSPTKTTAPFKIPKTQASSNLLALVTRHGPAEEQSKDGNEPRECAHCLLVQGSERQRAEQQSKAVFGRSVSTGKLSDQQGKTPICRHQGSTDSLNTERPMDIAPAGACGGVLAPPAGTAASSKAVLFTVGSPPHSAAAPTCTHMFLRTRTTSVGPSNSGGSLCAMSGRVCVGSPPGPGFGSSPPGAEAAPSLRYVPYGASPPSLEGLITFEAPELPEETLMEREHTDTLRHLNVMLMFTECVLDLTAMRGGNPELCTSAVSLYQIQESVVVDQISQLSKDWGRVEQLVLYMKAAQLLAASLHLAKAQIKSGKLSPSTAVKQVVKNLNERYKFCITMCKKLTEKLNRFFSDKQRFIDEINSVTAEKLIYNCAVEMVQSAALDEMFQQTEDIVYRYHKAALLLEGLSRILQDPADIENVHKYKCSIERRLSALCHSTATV
Structure (SMILES),test,conditions,measurement,value
COc1cc(Nc2ncc(F)c(Nc3ccc4c(n3)NC(=O)C(C)(C)O4)n2)cc(OC)c1OC,binding,10 µM,inhibition,100%
Nc1ncc(-c2nc(N3CCOCC3)nc(N3CCOCC3)n2)c(C(F)F)n1,"binding, competition with immobilised ligand",10 µM,remaining binding,72%
Cn1cncc1[C@](O)(COc1ccc(C#N)cc1-c1ccc(OC(F)(F)F)cc1)c1ccc(C#N)cc1,"cell-free assay, competition with immobilised ligand",1 µM,remaining binding,100%
COc1ncccc1-c1cnn2ccc(N3CCN(C(=O)OC(C)C)CC3)nc12,"binding, competition with immobilised ligand",1 µM,remaining binding,70%
Cc1nn(C)cc1-c1nc2c(N3CCN(Cc4ccc(Cl)cc4)CC3)c(Cl)cnc2[nH]1,"binding, competition with immobilised ligand",1 µM,remaining binding,100%
CC(C)(C)c1cc(C=C(C#N)C#N)cc(Br)c1O,"enzyme activity, inhibitor",0.5 µM,remaining activity,103%
C#Cc1n[nH]c2c(-c3cn(C(C)c4ccccn4)c(=O)[nH]c3=O)cc(F)cc12 (stereo not drawn),"enzyme activity, inhibitor",1 µM,inhibition,8.6%
O=c1[nH]c2ccccc2n1C1CCN(Cc2ccc(-c3[nH]c4cc5ncnc5cc4nc3-c3ccccc3)cc2)CC1,cell-free assay,0.5 µM,remaining signal,106%
C#Cc1n[nH]c2c(-c3cn([C@@H](C)c4ccccc4)c(=O)[nH]c3=O)cc(F)cc12,"enzyme activity, inhibitor",0.1 µM,inhibition,-3.5%
